The source of these data is ChEMBL document CHEMBL1141449, “Diterpenes, sesquiterpenes, and a C15-acetogenin from the marine red alga Laurencia mariannensis” (2007).

Calls of active or inactive are those of the source. No cut-off for these calls is given here.

The subject of assay [1] is Aspergillus niger. The experiment in a line: Antifungal activity against Aspergillus niger by standard agar diffusion test. The class given is functional, organism-based. In a few lines:
(§1)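 Agar diffusion assay following a cited standard method. Read-out is the diameter of the growth-inhibition zone, in mm.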
In general terms: In agar diffusion tests the substance spreads into inoculated agar from a disc or well.

Assay [2] relates to Candida albicans. Description: Antifungal activity against Candida albicans by standard agar diffusion test. It is filed as functional, organism-based. In a few lines:
as §1

The subject of assay [3] is Escherichia coli. Description: Antibacterial activity against Escherichia coli by standard agar diffusion test. It is filed as functional. In a few lines: as §1
The subject of assay [4] is Staphylococcus aureus. The experiment in a line: Antibacterial activity against Staphylococcus aureus by standard agar diffusion test. It is filed as functional. In outline: as §1

For `C=C[C@]1(C)CC[C@H]2C(C)=CC[C@@H](C)[C@]2(C)O1`, the result in assay [1] and in assay [2] was inactive.
As for `CC/C(Br)=C/C=C\C1=C(Br)[C@H]2O[C@H](C=C=CBr)C[C@H]2O1` [LAURENMARIALLENE], the outcome in assay [1] and in assay [2] was inactive. For the same compound, the “inhibition zone (IZ)” value in assay [3] is reported as 7 mm.
On to `C=C1CC[C@H](Br)C(C)(C)[C@@]12CCC(C)=C(Cl)C2`, for which the result in assay [1] and in assay [2] was inactive.
As to `C=C1CC[C@H](Br)C(C)(C)[C@]12CC[C@@]1(C)[C@H](C2)[C@](C)(O)[C@H](O)C[C@@H]1Br`, the outcome in assay [1] and in assay [2] was inactive. Moreover, the “inhibition zone (IZ)” value in assay [4] and in assay [3] was 6.5 mm each time.
